Activity calls are given as the source filed them. No cut-off for these calls is given here.
Assays:
[1] = Acute toxicity in Swiss albino mouse assessed as ALKP level at 50 mg/kg, po measured after 7 days (reference value: 379.25 +/- 27.08 U/L); format: organism-based; conditions: in vivo, 168 h, time 7 day
[2] = Acute toxicity in Swiss albino mouse assessed as serum protein level at 50 mg/kg, po measured after 7 days (reference value: 0.66 +/- 0.01 mg/ml); format: organism-based; conditions: in vivo, 168 h, time 7 day
[3] = Acute toxicity in Swiss albino mouse assessed as SGOT level at 50 mg/kg, po measured after 7 days (reference value: 31.99 +/- 3.37 U/L); format: organism-based; conditions: in vivo, 168 h, time 7 day
[4] = Acute toxicity in Swiss albino mouse assessed as malondialdehyde level at 1000 mg/kg, po measured after 7 days (reference value: 0.14 +/- 0.01 nM/mg); format: organism-based; conditions: in vivo, 168 h, time 7 day
[5] = Acute toxicity in Swiss albino mouse assessed as relative liver weight at 300 mg/kg, po measured after 7 days (reference value: 6.81 +/- 2.14 %); format: organism-based; conditions: in vivo, 168 h, time 7 day
[6] = Tmax in Sprague-Dawley rat at 1 mg/kg, po measured upto 24 hrs by LC-MS/MS analysis; format: ADME, organism-based; conditions: in vivo
Method in brief: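 Female Sprague-Dawley rats (n = 4), fasted overnight 12–14 h, dosed orally at 1 mg kg-1 as a 0.25% CMC suspension and fed 3 h post-dose. Retro-orbital blood was taken from 0.25 to 24 h. Plasma was hexane-extracted and assayed by LC-MS/MS. Cmax and Tmax were read from the data; other parameters came from non-compartmental analysis. Mean ± S.D.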

[7] = Acute toxicity in Swiss albino mouse assessed as relative testes weight at 5 mg/kg, po measured after 7 days (reference value: 0.62 +/- 0.03 %); format: organism-based; conditions: in vivo, 168 h, time 7 day
[8] = Acute toxicity in Swiss albino mouse assessed as relative brain weight at 50 mg/kg, po measured after 7 days (reference value: 1.63 +/- 0.13 %); format: organism-based; conditions: in vivo, 168 h, time 7 day
[9] = Acute toxicity in Swiss albino mouse assessed as absolute lung weight at 50 mg/kg, po measured after 7 days (reference value: 0.16 +/- 0.01 g); format: organism-based; conditions: in vivo, 168 h, time 7 day
Mus musculus [10] = experiment: In vivo osteogenic activity in ovariectomized BALB/c mouse assessed as decrease in trabecular spacing at 1 to 10 mg/kg, po via gavage administered for 1 month by microCT imaging analysis; format: functional, organism-based; conditions: dose 1-10 mg/kg, time 1.0 months
Method in brief: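 Ovariectomized female balb/c mice, 8 weeks old, 10 per group, received 1.0 or 10.0 mg kg-1 once daily by oral gavage (gum acacia vehicle) for 4 weeks, alongside sham and Ovx vehicle groups. Femurs were scanned by microCT. BV/TV, Tb.N and Tb.Sp were derived by the mean intercept length method. Mean ± SE.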

[11] = Acute toxicity in Swiss albino mouse assessed as reduced GSH level at 50 mg/kg, po measured after 7 days (reference value: 18.20 +/- 1.56 ug/mg of protein); format: organism-based; conditions: in vivo, 168 h, time 7 day
[12] = Acute toxicity in Swiss albino mouse assessed as relative ovary weight at 50 mg/kg, po measured after 7 days (reference value: 0.07 +/- 0.02 %); format: organism-based; conditions: in vivo, 168 h, time 7 day
[13] = Acute toxicity in Swiss albino mouse assessed as mortality at 5 to 1000 mg/kg, po measured after 7 days; format: organism-based; conditions: in vivo, 168 h, dose 5-1000 mg/kg, time 7 day
Method in brief: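 Acute oral toxicity per OECD guidelines 420, 423 and 425. Swiss albino mice received a single oral dose at 5, 50, 300 or 1000 mg kg1 body weight, with vehicle controls. Animals were watched for morbidity, mortality and observational changes over 7 days. Tail-vein blood was then taken for hematology and serum biochemistry. Organs were inspected at sacrifice. n = 6 per group.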

[14] = Volume of distribution in Sprague-Dawley rat at 1 mg/kg, iv measured upto 24 hrs by LC-MS/MS analysis; format: ADME, organism-based; conditions: in vivo
Mus musculus [15] = experiment: In vivo osteogenic activity in ovariectomized BALB/c mouse assessed as increase in bone stiffness at 1 to 10 mg/kg, po via gavage administered for 1 month by TKC Muromachi bone strength testing method; format: functional, organism-based; conditions: dose 1-10 mg/kg, time 1.0 months
Method in brief: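 Ovariectomized balb/c mice were gavaged with 1 or 10 mg kg-1 daily for one month. Bones were then tested on a bone strength tester for energy, stiffness and force to break. Mean ± SEM compared with the Ovx vehicle group.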

[16] = Acute toxicity in Swiss albino mouse assessed as body weight at 5 mg/kg, po observed on day 1 (reference value: 20.38 +/- 0.24 g); format: organism-based; conditions: in vivo, 24 h, time 1 day
[17] = Acute toxicity in Swiss albino mouse assessed as haemoglobin level at 50 mg/kg, po measured after 7 days (reference value: 10.86 +/- 0.87 g/dL); format: organism-based; conditions: in vivo, 168 h, time 7 day
[18] = Acute toxicity in Swiss albino mouse assessed as eosinophil count at 1000 mg/kg, po measured after 7 days (reference value: 6.34 +/- 1.04 %); format: organism-based; conditions: in vivo, 168 h, time 7 day
[19] = Acute toxicity in Swiss albino mouse assessed as SGPT level at 5 mg/kg, po measured after 7 days (reference value: 14.04 +/- 1.45 U/L); format: organism-based; conditions: in vivo, 168 h, time 7 day
[20] = Acute toxicity in Swiss albino mouse assessed as serum protein level at 5 mg/kg, po measured after 7 days (reference value: 0.66 +/- 0.01 mg/ml); format: organism-based; conditions: in vivo, 168 h, time 7 day
Calvarial osteoblast = experiment: Induction of osteoblast differentiation in mouse calvarial osteoblast assessed as increase in BMP-2 mRNA expression at 1 pM incubated for 48 hrs by qPCR analysis; format: functional, cell-based
Method in brief: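 Calvarial osteoblasts were treated at 1 pM for 24 and 48 h. Total RNA was extracted with TRIzol, and cDNA was made from 2 µg RNA. qPCR ran 40 cycles for BMP-2, RUNX-2, OCN and collagen type 1, with normalization to GAPDH. Mean ± SEM of three independent experiments.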

[21] = AUC (0 to 24 hrs) in Sprague-Dawley rat at 1 mg/kg, po measured upto 24 hrs by LC-MS/MS analysis; format: ADME, organism-based; set-up: route oral, dose 1 mg/kg, time <=24; conditions: in vivo
Method in brief: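 Female Sprague-Dawley rats (n = 4 per route), fasted overnight (12-14 h); 1 mg/kg orally in 0.25% CMC suspension, or an i.v. tail-vein bolus in DMSO-PEG400-ethanol-water (4:3:1:2). Retro-orbital blood was taken up to 24 h, and plasma was extracted with n-hexane (halofantrine IS). LC-MS/MS linear range 0.5-200 ng/mL. AUC0-24 was calculated by the linear trapezoidal rule, non-compartmental; mean ± S.D.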

[22] = Acute toxicity in Swiss albino mouse assessed as reduced GSH level at 1000 mg/kg, po measured after 7 days (reference value: 18.20 +/- 1.56 ug/mg of protein); format: organism-based; conditions: in vivo, 168 h, time 7 day
[23] = Acute toxicity in Swiss albino mouse assessed as haemoglobin level at 5 mg/kg, po measured after 7 days (reference value: 10.86 +/- 0.87 g/dL); format: organism-based; conditions: in vivo, 168 h, time 7 day
[24] = Acute toxicity in Swiss albino mouse assessed as relative ovary weight at 1000 mg/kg, po measured after 7 days (reference value: 0.07 +/- 0.02 %); format: organism-based; conditions: in vivo, 168 h, time 7 day
[25] = Acute toxicity in Swiss albino mouse assessed as absolute spleen weight at 5 mg/kg, po measured after 7 days (reference value: 0.17 +/- 0.03 g); format: organism-based; conditions: in vivo, 168 h, time 7 day
[26] = Acute toxicity in Swiss albino mouse assessed as basophil count at 1000 mg/kg, po measured after 7 days (reference value: 1.50 +/- 0.29 %); format: organism-based; conditions: in vivo, 168 h, time 7 day

CCCCN(C)C(=O)CCCCOc1ccc([C@H]2c3ccc(OC)cc3OC(C)(C)[C@@H]2c2ccccc2)cc1
Activity [1]: 306.33 U/L | Activity [2]: 0.74 mg/mL | Activity [3]: 40.13 U/L | Activity [4]: 0.16 nM/mg | Activity [5]: 4.84% | Tmax [6]: 1.5 h | Activity [7]: 0.6% | Activity [8]: 1.54% | Activity [9]: 0.2 g | Activity (Mus musculus [10]): Active | Activity [11]: 15 µg/mg | Activity [12]: 0.33% | Activity [13]: Non-Toxic | Vd [14]: 5.61 L/kg | Activity (Mus musculus [15]): Active | Activity [16]: 20.65 g | Activity [17]: 13.14 g/dL | Activity [18]: 5.35% | Activity [19]: 17.44 U/L | Activity [20]: 0.74 mg/mL | Activity (Calvarial osteoblast): Active | AUC(0-t) [21]: 114 ng·h/mL | Activity [22]: 13.98 µg/mg | Activity [23]: 12.94 g/dL | Activity [24]: 0.05% | Activity [25]: 0.11 g | Activity [26]: 1.75%
